PDI inh: inhibitors of human PDI, primary screen, biochemical, turbidity, single point, plate reader. 350,000 tested, 0.052% active. AID 588391, 2011. PDI insulin aggregation turbidity, A650, 90 min. Protein disulfide-isomerase (Homo sapiens), P07237. inhibition, % at 10 µM;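 active = mean inhibition across replicates of 30% or more, whatever share of single replicates reach that level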
Env fusion inh: inhibitors of HIV-1 Env-driven cell-cell fusion, primary screen, HeLa-JRFL effector, CEM21 target cells, luciferase. inhibition, % at 12.3 µM. 360,000 tested, 1.1% active;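 active = mean replicate inhibition score of at least 50 and every replicate individually at or above 50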
Ecoli rRNA inh: reduced GFP signal of wild-type E. coli, primary screen, bacterial rRNA inhibitor project, GFP/RFP fluorescence, OD600, single point | GFP signal change (wild-type ribosome), % (no concentration beside the values) | 350,000 tested, 1.6% active | E. coli WT GFP vs humanized-ribosome RFP mutants, 24 h; active compounds read low; DMSO median 0, no signal -100 | AID 720706, 2013;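 active = significant combined selectivity score with lowered wild-type GFP, culture density cut under 30%, mutant RFP and density less affected; inactive = any of these conditions unmet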
FN deposition inh: inhibitors of fibronectin matrix deposition, primary screen, AH1F cells, Alexa488-fibronectin fluorescence, plate reader; AH1F fibroblasts, overnight; inhibition, % at 12.6 µM; 350,000 tested, 0.086% active;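 active = mean inhibition across replicates of 30% or more, regardless of how many single replicates reach that level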
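Assay system: AH1F fibroblasts assembling fluorescent fibronectin matrix; Amount: 10000 AH1F cells per well; Buffer or medium: DMEM, 2% serum; Probe or stimulus: Alexa488-fibronectin, 24 nM final in well; Doses: single compound dose, delivered by pin transfer; Incubation: 1 h adhesion, overnight exposure; Measured by: fluorescence 485/525 nm; Read-out: fibronectin deposition inhibition.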
ERp5 block: inhibitors of ERp5-driven insulin aggregation, primary screen, biochemical, turbidity, absorbance 650 nm, single point; Protein disulfide-isomerase A6 (Homo sapiens), Q15084; 90 min; inhibition, % at 9.99 µM; 350,000 tested, 0.05% active; AID 651711, 2012;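 active = mean replicate inhibition above about 25%, with every replicate also reaching it, limit read from the data, passing the limit was not always enough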
Target sequence (Q15084 whole entry, looked up): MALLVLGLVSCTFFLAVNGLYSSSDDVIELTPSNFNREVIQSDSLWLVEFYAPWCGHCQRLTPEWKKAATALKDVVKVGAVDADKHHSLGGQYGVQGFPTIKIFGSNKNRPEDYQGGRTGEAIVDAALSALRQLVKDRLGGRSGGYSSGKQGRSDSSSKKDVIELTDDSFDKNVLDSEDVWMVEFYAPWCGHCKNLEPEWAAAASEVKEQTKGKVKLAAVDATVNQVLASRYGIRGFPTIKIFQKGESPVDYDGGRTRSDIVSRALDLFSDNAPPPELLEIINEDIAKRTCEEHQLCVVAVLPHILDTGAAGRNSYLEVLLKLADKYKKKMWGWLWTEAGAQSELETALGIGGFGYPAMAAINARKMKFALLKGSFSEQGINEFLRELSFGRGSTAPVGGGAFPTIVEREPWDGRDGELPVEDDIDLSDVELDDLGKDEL
PvdQ acylase: P. aeruginosa PvdQ acylase inhibitors, primary screen, biochemical, fluorescence, plate reader and imaging, single point | AID 488965, 2010 | purified PvdQ acylase | PvdQ acylase [Pseudomonas aeruginosa LESB58] | inhibition, % at 10 µM | 340,000 tested, 0.063% active; in the data active = inhibition above about 30%, passing the limit was not always enough
Numbers stand for hits; [ ] = remark or other dose. Hits are enriched below; roughly 2.2% of the tested compounds scored in any of these assays.

CCN(Cc1ccccc1)C(=O)C1CCN(c2ncnc3c2nc2n3CCCCC2)CC1 was read as PDI inh inactive, Env fusion inh inactive, Ecoli rRNA inh -25, FN deposition inh inactive, ERp5 block inactive and PvdQ acylase inactive.
Screening O=C(Cc1cccc2ccccc12)OCn1nnc2ccccc2c1=O returned Env fusion inh inactive, Ecoli rRNA inh -18, FN deposition inh inactive, ERp5 block inactive and PvdQ acylase inactive.
For C[C@@H]1CCCCO[C@H](CN(C)C(=O)CCCN(C)C)[C@@H](C)CN([C@H](C)CO)C(=O)c2cc(NS(=O)(=O)c3cccs3)ccc2O1 the results were Env fusion inh inactive, Ecoli rRNA inh inactive and ERp5 block inactive.
COc1cccc(-c2ccc3c(c2)[C@@H]2[C@@H](CCN2C(=O)c2cccc(F)c2)[C@H](CO)N3)c1 was read as Ecoli rRNA inh inactive, FN deposition inh inactive and ERp5 block inactive.
For Cc1noc(C)c1S(=O)(=O)N(C)C[C@H]1OCCCC[C@@H](C)Oc2ccc(NC(=O)Nc3ccc(C(F)(F)F)cc3)cc2C(=O)N([C@@H](C)CO)C[C@@H]1C the results were Env fusion inh 67.2[16.7 µM], Ecoli rRNA inh inactive and ERp5 block inactive.
`Cc1ccccc1C(=O)Nc1ccc(C(=O)N/N=C/c2ccc(O)c(Br)c2)cc1` gave PDI inh inactive, Env fusion inh inactive, Ecoli rRNA inh -19.2, FN deposition inh inactive, ERp5 block inactive and PvdQ acylase inactive.
`COc1ccc(S(=O)(=O)Nc2cccc3c2O[C@H](CN(C)CC2CC2)[C@@H](C)CN([C@@H](C)CO)C3=O)cc1` gave Ecoli rRNA inh inactive and ERp5 block inactive.
Screening O=C(/C=C/c1cccs1)Nc1ccc([N+](=O)[O-])cc1 returned PDI inh inactive, Env fusion inh inactive, FN deposition inh inactive and PvdQ acylase inactive.
For O=C(Nc1ccc(Cl)c(Cl)c1)N[C@@H]1CC[C@H](CCn2cc(C3CCCCC3)nn2)O[C@H]1CO the results were Env fusion inh inactive, Ecoli rRNA inh -46.2, FN deposition inh inactive and ERp5 block inactive.
For Cc1nc2ccc(NS(=O)(=O)c3ccc(C)c(C)c3)cc2s1 the results were PDI inh inactive, Env fusion inh 71, FN deposition inh inactive and PvdQ acylase inactive.
Screening COc1ccc(C(=O)OCC(=O)Nc2nnc(-c3ccccc3)o2)cc1 returned PDI inh inactive, Env fusion inh inactive, Ecoli rRNA inh inactive, FN deposition inh inactive, ERp5 block inactive and PvdQ acylase inactive.
Screening COc1cc(/C=C(\C#N)C(=O)NC2CCCCC2C)ccc1OS(=O)(=O)c1ccc(C)cc1 (configuration not stated) returned PDI inh inactive, Env fusion inh inactive, FN deposition inh inactive and PvdQ acylase inactive.
Screening O=C(C1CCC1)N1CC2(C1)[C@H](c1ccccc1)[C@@H](CO)N2C(=O)CC1CC1 returned Ecoli rRNA inh inactive and ERp5 block inactive.
`O=C1NC[C@H](CCCCN2C[C@H](Cc3ccc(O)cc3)N(CCC3CCCCC3)C(=O)C2=O)N(CCc2ccc(O)cc2)C1=O` gave Env fusion inh inactive, Ecoli rRNA inh -24.6, FN deposition inh inactive and ERp5 block inactive.
O=C(CSc1nc2scc(-c3ccccc3)c2c(=O)[nH]1)N1CCCCC1 was read as PDI inh inactive, Env fusion inh inactive, Ecoli rRNA inh -35, FN deposition inh inactive, ERp5 block inactive and PvdQ acylase inactive.
`COC(=O)C(C)Oc1cc(OC(C)C(=O)OC)c2c(-c3ccccc3)cc(=O)oc2c1` (configuration not stated) gave PDI inh inactive, Env fusion inh inactive, Ecoli rRNA inh -24.0, FN deposition inh inactive, ERp5 block inactive and PvdQ acylase inactive.
`O=C(c1cnn(C(=O)c2ccco2)c1)c1cc(F)ccc1O` gave PDI inh inactive, Ecoli rRNA inh inactive, FN deposition inh inactive, ERp5 block inactive and PvdQ acylase inactive.
For C/C(=N\NC(=O)c1cc2ccccc2cc1O)c1ccccn1 the results were PDI inh inactive, Env fusion inh 59, Ecoli rRNA inh inactive, FN deposition inh inactive, ERp5 block inactive and PvdQ acylase inactive.
